Screening data from PubChem.
EBNA-1 inh: blocks EBNA-1 binding to DNA; EBNA-1 DNA binding, fluorescence polarization; inhibition, % at 14.8 µM; 0.34% of 300,000 active; in the data active = inhibition above about 28%
GPR7 antag: human neuropeptides B/W receptor 1 antagonism; 1.1% of 290,000 active; GPR7-expressing cells, fluorescence antagonist assay; inhibition, % at 4.4 µM; AID 1861; in the data active = inhibition above about 16%, passing the limit was not always enough;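 also: cells stimulated with the agonist NPW; 0% = agonist with vehicle and 100% = vehicle without agonist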
Target sequence (P48145 whole entry, looked up): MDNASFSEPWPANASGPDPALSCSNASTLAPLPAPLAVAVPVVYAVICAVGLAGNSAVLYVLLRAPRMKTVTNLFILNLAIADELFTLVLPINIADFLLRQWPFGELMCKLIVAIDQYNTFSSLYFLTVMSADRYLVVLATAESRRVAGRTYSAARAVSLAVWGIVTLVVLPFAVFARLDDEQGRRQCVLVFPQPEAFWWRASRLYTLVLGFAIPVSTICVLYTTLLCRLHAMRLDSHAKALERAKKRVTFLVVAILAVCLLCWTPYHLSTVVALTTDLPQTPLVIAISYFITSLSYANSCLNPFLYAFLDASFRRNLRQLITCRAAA
core dimer inh: HCV core protein dimerization inhibition; TR-FRET GST/Flag-core106 dimerization, 1536-well; inhibition, % at 5 µM; 0.33% of 300,000 active;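 active = inhibition above the mean of all tested compounds plus 3 SD, set per screening campaign, cut at about 45% in these data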
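System: GST/Flag-tagged HCV core106 proteins. Incubation: compound-protein-antibody incubation 4 h at 22.5 °C. Technique: HTRF with 340 nm excitation, 617/671 nm emission. Medium: KF-containing HEPES buffer, pH 7.45, DTT, CHAPS, BSA. Read-out: inhibition (%) from 671 over 617 nm ratio. Also added: Eu(K)-anti-GST 90 ng/mL plus XL665-anti-Flag 1 µg/mL.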
EBV gp42 inh: inhibitors of Epstein-Barr virus glycoprotein 42. Fluorescence polarization binding assay, mP read-out. inhibition, % (tested at 21.74 µM). 0.42% of 220,000 active; in the data active = inhibition above about 50%
NS3 helicase inh: HCV NS3 helicase inhibition; NS3 helicase DNA unwinding, Cy5 molecular beacon fluorescence; inhibition, % at 10.9 µM; AID 1800; 0.56% of 290,000 active;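 active = inhibition above the mean of all tested compounds plus 3 SD, set per campaign, cut at about 35% in these data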;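 also: 0% = DMSO wells and 100% = thioflavine S control wells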
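Test system: hepatitis C virus NS3 helicase domain fragment enzyme. Also added: annealed dual-labelled DNA beacon duplex, ATP-started. Timing: 60 min unwinding reaction at 25 °C after ATP addition. Technique: Cy5 fluorescence. Measure: % inhibition of unwinding.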
ZTA DNA inh: ZTA (EBV) inhibition in EBNA-1 counter-screen; P03206; ZTA-DNA binding, fluorescence polarization; inhibition, % at 11 µM; 0.15% of 320,000 active; AID 2234; in the data active = inhibition above about 33%
Target sequence (P03206 whole entry, looked up): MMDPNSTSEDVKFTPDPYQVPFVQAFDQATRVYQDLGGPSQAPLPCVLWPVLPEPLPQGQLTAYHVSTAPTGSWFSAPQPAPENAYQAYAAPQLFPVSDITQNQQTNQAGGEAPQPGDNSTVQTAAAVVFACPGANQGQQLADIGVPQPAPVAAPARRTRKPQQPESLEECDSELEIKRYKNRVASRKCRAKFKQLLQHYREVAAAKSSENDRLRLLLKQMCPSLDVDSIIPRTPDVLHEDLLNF
GPR7 antag conf: confirmation of human GPR7 antagonists. shares compounds with GPR7 antag. GPR7-expressing cells, calcium fluorescence antagonist mode. inhibition, % at 4.4 µM. 52% of 2,400 active. AID 1952; in the data active = inhibition above about 24%;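 also: stimulated with the GPR7 agonist NPW; 0% = agonist plus vehicle and 100% = vehicle alone without agonist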
MCHR1 antag: counter-screen for GPR7 antagonists: antagonists of human MCHR1; 62% of 2,400 active; MCHR1-expressing cells, fluorescence antagonist assay; shares compounds with GPR7 antag; AID 2148; inhibition, % at 4.4 µM; in the data active = inhibition above about 22%;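 also: 0% = vehicle with agonist and 100% = vehicle without agonist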
The depositor's hits bear a star; . = not tested or not shown. Most compounds without a hit are left out; they make up all but 2.3% or so of the library.

SMILES	EBNA-1 inh	GPR7 antag	core dimer inh	EBV gp42 inh	NS3 helicase inh	ZTA DNA inh	GPR7 antag conf	MCHR1 antag
CC(NC(=O)CSc1nnc2n1CCCCC2)c1ccccc1Cl (centres undefined)	.	.	.	.	.	12	.	.
C=CCn1c2ccccc2c(=O)c2cc(C#CC3(O)CCCCC3)ccc21	20	46*	13	.	-30	6	43*	46*
Cc1ccc2nc(-c3ccccn3)cc(C(=O)N3CCN(c4ncccn4)CC3)c2c1	6	-5	8	-10	-2	-12	.	.
COc1ccccc1N1CN(CCc2ccccc2)CNC1=S	-4	30*	0	-26	6	5	5	-2
CCc1ccc2nc(N(CCCN(C)C)C(=O)c3ccc(S(=O)(=O)N(C)C4CCCCC4)cc3)sc2c1	-9	36*	-23	.	-36	-31	56*	54*
Cc1ccc2nc(NC(=O)c3ccc4ncsc4c3)sc2c1	-6	-10	4	6	0	-4	.	.
C#CCOCCOCCOCCNc1nc(N2CCN(C(=O)CCCCCCCCCCNC(=O)Cn3cc(C[C@@H](C)O)nn3)CC2)nc(N2CCN(C(=O)CCCCCCCCCCNC(=O)[C@@H](CCC(=O)O)n3cc(CCCCCN)nn3)CC2)n1	4	.	-1	.	.	12	.	.
O=C(Nc1ccc(OC(F)F)c(Cl)c1)Nc1ccc2c(c1)OCO2	8	26*	-2	-7	-17	10	13	56*
COc1cc(NC(=O)C2=C(N3CCOCC3)/C(=C/c3ccc(Cl)cc3)CC2)cc(OC)c1OC	-4	-10	8	-4	-1	-2	.	.
CCOC(=O)CCS(=O)(=O)c1ccc(-c2ccc(S(=O)(=O)CCC(=O)OCC)cc2)cc1	15	31*	6	-16	7	0	44*	49*
CCC(=O)N1CCN(c2ccccc2NC(=O)COc2cc(C)ccc2C(C)C)CC1	-3	34*	-3	-12	-4	-5	27*	51*
O=C1/C(=N\O)Cc2ccccc21	1	27*	-8	-15	-8	-13	6	-1
O=[N+]([O-])c1ccc2nc(-c3ccccc3[N+](=O)[O-])[nH]c2c1	3	25*	-9	-26	-3	5	3	4
COc1ccc(OC)c(NC(=O)c2cccc(N3C(=O)C4C5C=CC(C6CC56)C4C3=O)c2)c1 (centres undefined)	-1	24*	0	.	-1	1	22	69*
COc1ccc(/C=N/NC(=O)c2cccc(Br)c2)cc1Cn1cc(Cl)cn1	4	4	27	-1	4	3	.	.
O=C(Nc1ccc(Cl)c(Cl)c1)Nc1ccon1	3	35*	-2	.	8	15	35*	65*
COc1cc(S(=O)(=O)N(C)C2CCCCC2)c(C)cc1C	.	-16	.	7	0	.	.	.
COc1ccc(NC(=O)C2CCN(S(=O)(=O)c3ccc4c(c3)NC(=O)C(C)S4)CC2)cc1 (centres undefined)	6	5	7	.	-7	5	.	.
CCCC(CCC)C(=O)Nc1ccc2c(c1)N(C(=O)CN1CCN(C)CC1)c1ccccc1CC2	-6	58*	-12	-24	-56	-19	39*	22*
COc1cccc(NC(=S)/C(=C(\[O-])c2cc(C)n(-c3ccccc3F)c2C)[n+]2ccc(N(C)C)cc2)c1	2	-5	24	3	-10	2	.	.
Nc1nnc(CCC2CCCCC2)s1	3	-5	-1	-12	-2	-7	.	.
COC(=O)CC1(C(=O)OC)Oc2ccc(Br)cc2C(=O)N1c1cccc(Cl)c1Cl (centres undefined)	-6	30*	-3	-4	-17	-8	32*	53*
COc1ccc(-c2cc(=O)oc3cc(OC(=O)C4CCCCC4)c(Cl)cc23)cc1	0	-7	-21	4	11	3	.	.
Cc1cccn2c(CN[C@@H]3CCCC[C@H]3c3ccccc3)c(C(=O)N3CCOCC3)nc12	-11	29*	4	-17	-7	2	19	25*
COc1cccc(NC(=O)Nc2nnc(Cc3ccc(OC)c(OC)c3)s2)c1	8	24	-6	.	16	-13	.	.
SMILES	EBNA-1 inh	GPR7 antag	core dimer inh	EBV gp42 inh	NS3 helicase inh	ZTA DNA inh	GPR7 antag conf	MCHR1 antag
Cc1ccccc1OCCCC(=O)Nc1nncs1	5	8	-2	1	-3	-1	.	.
Cn1c(CNC(=O)c2ccccc2F)nnc1SCCOc1ccccc1	-8	-4	3	-9	-1	-3	.	.
COc1cc(C(=S)N2CCCC2)cc(Cl)c1OCC(=O)Nc1ccc(C)cc1C	3	-12	24	-4	5	13	.	.
O=C(Nc1cccc2ccccc12)c1ccccc1	9	-5	-5	-7	1	6	.	.
CCc1nc2ccc(C(=O)N3CCN(c4ccc([N+](=O)[O-])cc4)CC3)cc2nc1CC	-7	29*	11	.	-16	-8	24*	86*
COCC(=O)NNS(=O)(=O)c1ccccc1[N+](=O)[O-]	0	-5	-3	-17	7	-11	.	.
CCCCN(CCCC)CC(O)CN(c1cc([N+](=O)[O-])ccc1OC)S(=O)(=O)c1ccccc1 (centres undefined)	-4	36*	-1	-16	-44	-12	41*	34*
CN(CC(=O)Nc1ccccc1C(F)(F)F)C(=O)c1cc2c(s1)CCCCC2	-13	.	4	.	.	3	.	.
CCOC(=O)C1CCN(C(=O)c2ccc3c(c2)NC(=O)/C(=C\c2ccc(C)cc2)S3)CC1	-3	33*	2	.	2	-1	22	46*
O=C(NCc1ccco1)c1cccc(S(=O)(=O)N2CCCC2)c1	.	-12	.	.	-5	.	.	.
CC1(c2ccc(OC(F)F)cc2)NC(=O)N(CC(=O)Nc2ccccc2)C1=O (centres undefined)	-4	89*	-4	.	0	7	85*	84*
CC1CCCCC1NC(=O)CN1C(=O)CSc2cc(S(=O)(=O)N3CCCCCC3)ccc21 (centres undefined)	-3	28*	7	-1	9	-22	23	18
O=[N+]([O-])c1ccc(/C=C/C2=NN(c3ccccc3)C(c3ccco3)C2)o1 (centres undefined)	.	2	.	-26	8	.	.	.
Cc1ccc(NC(=O)C2CCN(S(=O)(=O)c3ccc(N4CCCC4=O)cc3)CC2)cc1Cl	-6	38*	14	.	-28	-7	52*	61*
CC(C)(C)c1ccc(NC(=O)c2ccccc2)c([N+](=O)[O-])c1	2	-14	1	-24	0	9	.	.
O=C(Nc1ccc(F)cc1F)NC1CCN(S(=O)(=O)c2ccc(F)cc2)CC1	3	37*	-5	-13	0	3	18	6
CCc1cccc(C)c1NC(=O)c1ccc2nc(N3CCOCC3)sc2c1	-7	15	3	.	20	18	.	.
